From ChEMBL document CHEMBL1148175, “Immunostimulant agents from Andrographis paniculata” (1993)

Key:
Format in all cases: functional
Mus musculus [1] = assay: Immunostimulant activity in sheep RBC-immunized BALB/c albino mouse assessed as hemolytic plaque-forming cells per 10^5 spleen cells at 4 mg/kg, ip administered on day 7 and 3 prior to immunization measured after 5 days; conditions: route intraperitoneal
Procedure, shortened: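 Following ip dosing on days -7 and -3 and ip SRBC (1×10^8) on day 0, splenic hemolytic plaques counted on day 5 by Jerne-Nordin technique, duplicate per mouse. Group means expressed as PFC/10^5 spleen cells. Three experiments with four animals each; Student's t-test.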

Mus musculus [2] = assay: Immunostimulant activity in sheep RBC-immunized BALB/c albino mouse assessed as delayed-type hypersensitivity response-related right foot pad thickness at 4 mg/kg, ip administered on day 7 and 3 prior to immunization measured after 5 days relative to non-immunized foot pad thickness; conditions: route intraperitoneal
Procedure, shortened: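 Mice (BALB/c, either sex, 20-22 g; four per group) immunized ip with 1×10^8 SRBC on day 0; on day 5 challenged with 1×10^8 SRBC (50 μl) in right foot pad. Foot pad thickness read 24 h later; reaction in mm = right (SRBC) minus PBS-injected pad. Compound in PBS pH 7.2 given ip on days -7 and -3. Student's t-test.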

Mus musculus [3] = assay: Nonspecific immunostimulant activity in sheep RBC-immunized BALB/c albino mouse assessed as phagocytosis of [14C] leucine labeled Escherichia coli at 4 mg/kg, ip administered on day 7 and 3 prior to immunization; conditions: route intraperitoneal
Procedure, shortened: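 Peritoneal macrophages from mice dosed ip on days -7 and -3 incubated in vitro with E. coli labelled with 14C-leucine (sp. act. 190 mCi/mmol). Uptake expressed as percentage incorporation of 14C-leucine. Three experiments, four animals each.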

Mus musculus [4] = assay: Immunostimulant activity in sheep RBC-immunized BALB/c albino mouse assessed as hemagglutininating antibody titer at 4 mg/kg, ip administered on day 7 and 3 prior to immunization measured after 5 days by microtiter hemagglutinination technique; conditions: route intraperitoneal
Procedure, shortened: (§1)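 Compound dissolved in 0.05 M phosphate buffer pH 7.2 with 0.1 M NaCl, given orally daily for 7 days or ip on days -7 and -3, then ip immunization with 1×10^8 SRBC. Serum from retro-orbital bleed on day 5; twofold dilutions mixed with 1% SRBC, 1.5-2 h at room temperature. Titer = reciprocal of highest dilution giving 50% agglutination. Two experiments, four mice each.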

Mus musculus [5] = assay: Nonspecific immunostimulant activity in sheep RBC-immunized BALB/c albino mouse assessed as macrophage migration index at 4 mg/kg, ip administered on day 7 and 3 prior to immunization measured after 18 to 24 hrs; conditions: route intraperitoneal
Procedure, shortened: (§2)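 Peritoneal exudate cells from dosed mice (oral daily 7 days, or ip on days -7 and -3) packed in microhematocrit capillaries and allowed to migrate 18-24 h in a migration chamber. MMI = ratio of migration areas, control vs. treated animals. Two experiments, four mice each.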

Mus musculus [6] = assay: Immunostimulant activity in sheep RBC-immunized BALB/c albino mouse assessed as macrophage migration index at 1 mg/kg, po administered daily for 7 days measured after 18 to 24 hrs; procedure, shortened: as §2
Mus musculus [7] = assay: Nonspecific immunostimulant activity in sheep RBC-immunized BALB/c albino mouse assessed as [3H]thymidine uptake by splenic lymphocytes at 4 mg/kg, ip administered on day 7 and 3 prior to immunization by liquid scintillation counting; conditions: route intraperitoneal
Procedure, shortened: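 Spleen cells from ip-treated mice (days -7, -3) at 1.5×10^6 cells/ml in complete RPMI-1640 with fetal calf serum, cultured in triplicate 3 days at 37° under 5% CO2, then pulsed 18 h with 1 μCi 3H-thymidine. Incorporation counted by scintillation, reported as cpm ± SD.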

Mus musculus [8] = assay: Immunostimulant activity in sheep RBC-immunized BALB/c albino mouse assessed as hemagglutininating antibody titer at 1 mg/kg, po administered daily for 7 days by microtiter hemagglutinination technique; procedure, shortened: as §1

With `C=C1CC[C@@H]2[C@](C)(CO)[C@H](O)CC[C@@]2(C)[C@@H]1C/C=C1/C(=O)OC[C@H]1O` [ANDROGRAPHOLIDE] the Activity (Mus musculus [1]) was 128, the Activity (Mus musculus [2]) was 2.5 mm and the Activity (Mus musculus [3]) was 55.56%. For the same compound, the Activity (Mus musculus [4]) was 1536, the Activity (Mus musculus [5]) was 2.84 and the Activity (Mus musculus [6]) was 1.6. The Activity (Mus musculus [7]) was 6486 cpm and the Activity (Mus musculus [8]) was 1280.
With `C=C1CC[C@@H]2[C@](C)(CO[C@@H]3O[C@H](CO)[C@@H](O)[C@H](O)[C@H]3O)CCC[C@@]2(C)[C@@H]1CCC1=CCOC1=O` [NEOANDROGRAPHOLIDE] the Activity (Mus musculus [4]) was 1638.4, the Activity (Mus musculus [5]) was 2.51 and the Activity (Mus musculus [6]) was 1.9. It also gave an Activity (Mus musculus [8]) of 1365.33.
